Measurements: ChEMBL document CHEMBL3352115, “Discovery of APD334: Design of a Clinical Stage Functional Antagonist of the Sphingosine-1-phosphate-1 Receptor” (ACS Med Chem Lett, 2014)
Calls of active or inactive are those of the source. No cut-off for these calls is given here.

Experiments:
[1] = Tmax in mouse at 1 mg/kg, iv or 1 mg/kg, po; format: ADME, organism-based; conditions: in vivo
[2] = biological target: Sphingosine 1-phosphate receptor 1 (Macaca mulatta, UniProt H9EUW9); experiment: Agonist activity at monkey S1P1 receptor assessed as cAMP accumulation by HTRF assay; format: functional
Sphingosine 1-phosphate receptor 1 (Macaca mulatta, UniProt H9EUW9), sequence (H9EUW9 whole entry): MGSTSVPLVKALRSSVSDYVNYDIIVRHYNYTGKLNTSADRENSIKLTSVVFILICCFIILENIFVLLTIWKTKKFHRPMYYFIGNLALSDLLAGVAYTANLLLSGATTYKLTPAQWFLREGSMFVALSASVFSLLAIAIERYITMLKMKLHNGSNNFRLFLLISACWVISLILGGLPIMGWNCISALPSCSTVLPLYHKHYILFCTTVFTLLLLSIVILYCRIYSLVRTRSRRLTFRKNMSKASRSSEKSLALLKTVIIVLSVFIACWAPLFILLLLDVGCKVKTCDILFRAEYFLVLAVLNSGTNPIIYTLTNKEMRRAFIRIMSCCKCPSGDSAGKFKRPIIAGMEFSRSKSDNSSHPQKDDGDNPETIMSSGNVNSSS
How it was run: (§1)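 HTRF cyclase (cAMP) functional assay at S1P1 of each species; EC50 taken as mean of three or more replicates; efficacy given as % agonism relative to S1P.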

Canis familiaris = experiment: Effect on body temperature in telemeterized dog up to 40 mg/kg; format: ADME, organism-based, Canis lupus familiaris; parameters: dose 40 mg/kg; conditions: in vivo
How it was run: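 Telemeterized dogs dosed at levels up to 40 mg/kg; pulse pressure, heart rate, body temperature and ECG parameters monitored.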

[3] = biological target: Voltage-gated inwardly rectifying potassium channel KCNH2 (Homo sapiens, UniProt Q12809); experiment: Displacement of [3H]astemizole from human ERG
Voltage-gated inwardly rectifying potassium channel KCNH2, sequence (Q12809 whole entry): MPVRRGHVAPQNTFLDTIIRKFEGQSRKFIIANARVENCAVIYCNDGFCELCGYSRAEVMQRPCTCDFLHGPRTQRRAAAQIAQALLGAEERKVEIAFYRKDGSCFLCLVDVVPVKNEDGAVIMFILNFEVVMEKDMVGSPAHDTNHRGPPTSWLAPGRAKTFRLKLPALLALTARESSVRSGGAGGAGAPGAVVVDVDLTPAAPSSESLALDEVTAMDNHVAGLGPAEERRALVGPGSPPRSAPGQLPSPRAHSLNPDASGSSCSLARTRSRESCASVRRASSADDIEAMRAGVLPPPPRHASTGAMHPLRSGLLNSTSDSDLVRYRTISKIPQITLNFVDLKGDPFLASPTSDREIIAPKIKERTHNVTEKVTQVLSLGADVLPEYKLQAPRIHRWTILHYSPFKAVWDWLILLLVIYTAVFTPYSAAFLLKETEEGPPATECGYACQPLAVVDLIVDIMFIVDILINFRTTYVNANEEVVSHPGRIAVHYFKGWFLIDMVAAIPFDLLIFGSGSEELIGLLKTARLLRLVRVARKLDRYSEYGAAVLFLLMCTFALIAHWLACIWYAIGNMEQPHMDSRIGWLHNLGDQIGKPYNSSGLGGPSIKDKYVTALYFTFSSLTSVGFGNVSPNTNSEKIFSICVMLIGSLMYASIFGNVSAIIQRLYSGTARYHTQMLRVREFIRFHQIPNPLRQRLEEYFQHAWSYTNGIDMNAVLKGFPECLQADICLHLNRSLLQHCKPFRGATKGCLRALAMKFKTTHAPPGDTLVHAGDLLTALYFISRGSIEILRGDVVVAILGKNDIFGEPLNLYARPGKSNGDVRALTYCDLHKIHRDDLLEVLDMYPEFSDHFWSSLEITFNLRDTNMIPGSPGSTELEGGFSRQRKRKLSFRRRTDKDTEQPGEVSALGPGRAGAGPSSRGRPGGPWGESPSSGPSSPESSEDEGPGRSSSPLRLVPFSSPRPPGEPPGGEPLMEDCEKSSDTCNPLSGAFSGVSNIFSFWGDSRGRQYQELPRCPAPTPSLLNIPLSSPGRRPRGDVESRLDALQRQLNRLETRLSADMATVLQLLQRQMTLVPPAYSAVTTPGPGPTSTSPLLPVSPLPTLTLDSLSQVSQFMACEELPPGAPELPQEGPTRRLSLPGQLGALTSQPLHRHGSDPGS
How it was run: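 hERG interaction assessed by [³H]-astemizole binding displacement.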

[4] = biological target: Sphingosine 1-phosphate receptor 5 (Homo sapiens) (UniProt Q9H228); experiment: Agonist activity at human S1P5 receptor by beta-arrestin recruitment assay relative to S1P
Sphingosine 1-phosphate receptor 5 (Homo sapiens), sequence (Q9H228 whole entry): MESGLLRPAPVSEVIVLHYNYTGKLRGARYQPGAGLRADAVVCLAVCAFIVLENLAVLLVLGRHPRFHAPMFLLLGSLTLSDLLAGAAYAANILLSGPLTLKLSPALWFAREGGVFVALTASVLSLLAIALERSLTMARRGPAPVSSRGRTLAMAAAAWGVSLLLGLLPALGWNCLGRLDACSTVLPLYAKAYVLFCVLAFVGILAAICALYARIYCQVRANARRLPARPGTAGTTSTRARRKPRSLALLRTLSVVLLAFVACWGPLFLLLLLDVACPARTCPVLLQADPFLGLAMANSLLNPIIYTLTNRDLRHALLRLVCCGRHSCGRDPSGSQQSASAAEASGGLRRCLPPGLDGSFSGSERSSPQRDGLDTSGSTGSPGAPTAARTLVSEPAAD

[5] = biological target: Sphingosine 1-phosphate receptor 1 (Mus musculus, UniProt O08530); experiment: Agonist activity at mouse S1P1 receptor assessed as cAMP accumulation by HTRF assay; format: functional; how it was run: as §1
Sphingosine 1-phosphate receptor 1 (Mus musculus, UniProt O08530), sequence (O08530 whole entry): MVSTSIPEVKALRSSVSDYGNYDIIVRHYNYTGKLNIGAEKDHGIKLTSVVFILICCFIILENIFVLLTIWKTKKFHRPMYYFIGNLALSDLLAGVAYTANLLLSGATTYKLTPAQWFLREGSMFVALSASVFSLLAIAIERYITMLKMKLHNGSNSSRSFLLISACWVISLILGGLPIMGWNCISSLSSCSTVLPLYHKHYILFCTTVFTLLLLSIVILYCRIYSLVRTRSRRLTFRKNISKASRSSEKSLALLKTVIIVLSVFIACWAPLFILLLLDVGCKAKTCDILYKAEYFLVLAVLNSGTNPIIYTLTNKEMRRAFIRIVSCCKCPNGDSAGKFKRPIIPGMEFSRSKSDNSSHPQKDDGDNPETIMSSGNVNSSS

Salmonella typhimurium [6] = experiment: Genotoxicity in Salmonella typhimurium in absence of rat liver S9 fraction by Ames bacterial reverse mutation assay; format: toxicity, organism-based; conditions: salmonella enterica subsp. enterica serovar typhimurium
[7] = biological target: Sphingosine 1-phosphate receptor 1 (Mus musculus) (UniProt O08530); experiment: Agonist activity at mouse S1P1 receptor assessed as cAMP accumulation by HTRF assay relative to S1P; format: functional; how it was run: as §1
Sphingosine 1-phosphate receptor 1 (Mus musculus), sequence (O08530 whole entry): as above

[8] = biological target: Sphingosine 1-phosphate receptor 4 (Homo sapiens) (UniProt O95977); experiment: Agonist activity at human S1P4 receptor by beta-arrestin recruitment assay relative to S1P
Sphingosine 1-phosphate receptor 4 (Homo sapiens), sequence (O95977 whole entry): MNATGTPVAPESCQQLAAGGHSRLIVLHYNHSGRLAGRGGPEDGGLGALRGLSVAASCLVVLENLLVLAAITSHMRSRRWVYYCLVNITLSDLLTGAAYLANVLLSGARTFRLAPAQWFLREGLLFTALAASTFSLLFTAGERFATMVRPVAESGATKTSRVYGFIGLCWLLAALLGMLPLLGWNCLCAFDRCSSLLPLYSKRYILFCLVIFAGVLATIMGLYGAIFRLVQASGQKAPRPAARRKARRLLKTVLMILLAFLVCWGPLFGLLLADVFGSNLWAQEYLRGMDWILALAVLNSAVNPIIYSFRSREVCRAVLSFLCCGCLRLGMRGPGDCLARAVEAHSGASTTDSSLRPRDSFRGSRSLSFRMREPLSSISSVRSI

[9] = Cmax in rat at 1 mg/kg, iv or 1 mg/kg, po; format: ADME, organism-based; conditions: in vivo
[10] = AUC (0 to infinity) in mouse at 1 mg/kg, iv or 1 mg/kg, po; format: ADME, organism-based; conditions: plasma
How it was run: (§2)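 Preclinical iv/po PK; amorphous free acid dosed orally as a suspension in 0.5% methyl cellulose; clearance and Vss from intravenous administration.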

[11] = Cmax in mouse at 1 mg/kg, iv or 1 mg/kg, po; format: ADME, organism-based; conditions: in vivo; how it was run: as §2
[12] = Cmax in dog at 1 mg/kg, iv or 3 mg/kg, po; format: ADME, organism-based, Canis lupus familiaris; conditions: in vivo; how it was run: as §2
[13] = biological target: Sphingosine-1-phosphate receptor 1 (Canis lupus familiaris) (UniProt W5VNF7); experiment: Agonist activity at dog S1P1 receptor assessed as cAMP accumulation by HTRF assay relative to S1P; format: functional; how it was run: as §1
Sphingosine-1-phosphate receptor 1 (Canis lupus familiaris), sequence (W5VNF7 as listed by the source): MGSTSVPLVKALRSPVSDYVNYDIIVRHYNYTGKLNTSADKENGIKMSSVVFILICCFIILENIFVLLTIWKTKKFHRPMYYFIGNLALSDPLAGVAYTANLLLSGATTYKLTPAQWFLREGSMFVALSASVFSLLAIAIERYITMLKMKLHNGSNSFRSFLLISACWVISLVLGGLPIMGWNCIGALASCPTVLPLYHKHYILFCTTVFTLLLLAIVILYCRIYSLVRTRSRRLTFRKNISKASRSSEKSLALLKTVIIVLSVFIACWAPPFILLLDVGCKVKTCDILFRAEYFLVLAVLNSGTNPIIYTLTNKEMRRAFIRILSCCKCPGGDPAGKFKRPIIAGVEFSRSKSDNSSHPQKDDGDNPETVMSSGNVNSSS

[14] = Oral bioavailability in monkey at 3 mg/kg; format: ADME, organism-based, Macaca mulatta; conditions: rhesus monkey, in vivo
Mus musculus [15] = experiment: Reduction in inflammatory foci in C57Bl/6 mouse experimental autoimmune encephalomyelitis model of multiple sclerosis at 3 mg/kg dosed once daily beginning on day 18 and continued to day 37 by immunofluorescent staining method; format: functional, organism-based; parameters: dose 3 mg/kg
How it was run: (§3)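 Therapeutic EAE in female C57Bl/6 mice, dosing from day 18; spinal cord and brain collected day 37; cerebellum sections immunostained for CD45 and CD3 with DAPI counterstain; inflammatory foci and infiltrating lymphocytes assessed.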

Rattus norvegicus [16] = experiment: Reduction in ankle diameter in Lewis rat collagen-induced arthritis model at 1 mg/kg, po qd measured on day 17 (reference value: +/- inches); format: functional
How it was run: (§4)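 Female Lewis rats with collagen-induced arthritis, prophylactic daily oral dosing; ankle diameter (inches) and body weight recorded at day 17 end point; mean ± SEM.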

[17] = Activation of Inward rectifier potassium channel in human atrial myocytes; format: cell-based; conditions: Cardiac atrium
How it was run: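 In vitro activation of the inward-rectifying potassium channel (IKACh) in human atrial myocytes, run alongside S1P as reference agonist; potency expressed as EC50.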

[18] = Oral bioavailability in rat at 1 mg/kg; format: ADME, organism-based; conditions: in vivo
[19] = Oral bioavailability in dog at 3 mg/kg; format: ADME, organism-based, Canis lupus familiaris; conditions: in vivo
Rattus norvegicus [20] = experiment: Toxicity in Sprague-Dawley rat assessed as induction of CNS clinical changes at 1000 mg/kg during 14 day repeat dose study; format: organism-based, Central nervous system; parameters: dose 1000 mg/kg; conditions: in vivo, 336 h
How it was run: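 14-day repeat-dose rat toxicity study with dose groups of 30, 100, 300 and 1000 mg/kg; animals monitored for tolerability, mortality and CNS clinical signs.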

[21] = biological target: Sphingosine-1-phosphate receptor 1 (Canis lupus familiaris, UniProt W5VNF7); experiment: Agonist activity at dog S1P1 receptor assessed as cAMP accumulation by HTRF assay; format: functional; how it was run: as §1
Sphingosine-1-phosphate receptor 1, sequence (W5VNF7 whole entry): as the sequence (W5VNF7 as listed by the source) above

[22] = Half life in monkey liver microsomes; format: ADME, Macaca mulatta; conditions: rhesus monkey
How it was run: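 Stability on incubation with liver microsomes of each species; half-life reported.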

Salmonella typhimurium [23] = experiment: Genotoxicity in Salmonella typhimurium in presence of rat liver S9 fraction by Ames bacterial reverse mutation assay; format: toxicity, organism-based; conditions: salmonella enterica subsp. enterica serovar typhimurium
[24] = biological target: Sphingosine 1-phosphate receptor 1 (Homo sapiens, UniProt P21453); experiment: Agonist activity at human S1P1 receptor assessed as cAMP accumulation by HTRF assay relative to S1P; format: functional; how it was run: as §1
Sphingosine 1-phosphate receptor 1 (Homo sapiens, UniProt P21453), sequence (P21453 whole entry): as the sequence (H9EUW9 whole entry) above, with S3P, L12H, T37I, R41K, P189S, M241I, D365E counted along it

[25] = Elimination half life in dog at 3 mg/kg, po; format: ADME, organism-based, Canis lupus familiaris; parameters: dose 3 mg/kg, route oral; conditions: in vivo, read-out: beta t1/2 (converted); how it was run: as §2
Rattus norvegicus [26] = experiment: Improvement histological parameters of knee and ankles in Lewis rat collagen-induced arthritis model at 3 mg/kg, po qd measured on day 17; format: functional, organism-based; parameters: dose 3 mg/kg
Mus musculus [27] = experiment: Systemic clearance in mouse at 1 mg/kg, iv relative to liver blood flow; format: ADME, organism-based; parameters: dose 1 mg/kg, route intravenous; conditions: in vivo
[28] = Tmax in dog at 1 mg/kg, iv or 3 mg/kg, po; format: ADME, organism-based, Canis lupus familiaris; conditions: in vivo
Rattus norvegicus [29] = experiment: Effect on neurobehaviour in Sprague-Dawley rat up to 350 mg/kg; format: ADME, organism-based; parameters: dose 350 mg/kg; conditions: in vivo
How it was run: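 CNS (neurobehavioral) and respiratory safety studies in SD rats, doses up to 350 mg/kg.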

[30] = Oral bioavailability in rat; format: ADME, organism-based; conditions: in vivo
Rattus norvegicus [31] = experiment: Reduction in ankle diameter in Lewis rat collagen-induced arthritis model at 3 mg/kg, po qd measured on day 17 (reference value: +/- inches); format: functional; how it was run: as §4
Cytochrome P450 2D6 = Cytochrome P450 2D6 (Homo sapiens, UniProt P10635); experiment: Inhibition of CYP2D6 (unknown origin); format: ADME
Cytochrome P450 2D6, sequence (P10635 whole entry): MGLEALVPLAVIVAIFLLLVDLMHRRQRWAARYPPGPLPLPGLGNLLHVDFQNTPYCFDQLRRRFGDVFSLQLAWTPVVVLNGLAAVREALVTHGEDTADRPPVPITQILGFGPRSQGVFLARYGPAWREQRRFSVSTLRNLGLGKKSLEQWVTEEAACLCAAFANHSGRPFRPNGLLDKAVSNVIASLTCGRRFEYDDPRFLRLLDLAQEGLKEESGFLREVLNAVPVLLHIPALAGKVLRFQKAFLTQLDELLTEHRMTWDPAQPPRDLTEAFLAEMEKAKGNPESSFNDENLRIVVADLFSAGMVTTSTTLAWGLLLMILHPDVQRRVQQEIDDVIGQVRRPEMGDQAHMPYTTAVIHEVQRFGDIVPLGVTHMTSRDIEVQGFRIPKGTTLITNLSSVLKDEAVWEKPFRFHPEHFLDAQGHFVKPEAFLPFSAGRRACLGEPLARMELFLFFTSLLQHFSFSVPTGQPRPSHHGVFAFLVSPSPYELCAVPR

[32] = Oral bioavailability in mouse at 1 mg/kg; format: ADME, organism-based; conditions: in vivo
[33] = AUC (0 to infinity) in dog at 1 mg/kg, iv or 3 mg/kg, po; format: ADME, organism-based, Canis lupus familiaris; conditions: plasma; how it was run: as §2
Mus musculus [34] = experiment: Reduction in lymphocyte infiltration in C57Bl/6 mouse experimental autoimmune encephalomyelitis model of multiple sclerosis at 3 mg/kg dosed once daily beginning on day 18 and continued to day 37 by immunofluorescent staining method; format: functional, organism-based; parameters: dose 3 mg/kg; how it was run: as §3
Rattus norvegicus [35] = experiment: Induction of body weight regain in Lewis rat collagen-induced arthritis model at 3 mg/kg, po qd measured on day 17 (reference value: 160.3 +/- 2.3 g); format: functional
[36] = biological target: Sphingosine 1-phosphate receptor 1 (Macaca mulatta) (UniProt H9EUW9); experiment: Agonist activity at monkey S1P1 receptor assessed as cAMP accumulation by HTRF assay relative to S1P; format: functional; how it was run: as §1
Sphingosine 1-phosphate receptor 1 (Macaca mulatta), sequence (H9EUW9 as listed by the source): as the sequence (H9EUW9 whole entry) above

[37] = biological target: Sphingosine 1-phosphate receptor 2 (Homo sapiens, UniProt O95136); experiment: Agonist activity at human S1P2 receptor by beta-arrestin recruitment assay
Sphingosine 1-phosphate receptor 2, sequence (O95136 whole entry): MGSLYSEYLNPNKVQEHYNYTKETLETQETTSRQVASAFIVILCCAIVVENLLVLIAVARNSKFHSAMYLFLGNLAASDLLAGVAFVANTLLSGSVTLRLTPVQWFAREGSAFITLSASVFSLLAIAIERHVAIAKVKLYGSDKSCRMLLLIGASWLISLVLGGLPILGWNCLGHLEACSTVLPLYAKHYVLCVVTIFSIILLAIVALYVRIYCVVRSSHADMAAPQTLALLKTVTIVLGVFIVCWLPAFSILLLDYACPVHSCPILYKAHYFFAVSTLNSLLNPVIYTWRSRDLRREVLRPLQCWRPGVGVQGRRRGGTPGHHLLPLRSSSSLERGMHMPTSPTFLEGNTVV

[38] = Elimination half life in rat at 1 mg/kg, po; format: ADME, organism-based; parameters: dose 1 mg/kg, route oral; conditions: in vivo, read-out: beta t1/2 (converted); how it was run: as §2

O=C(O)C[C@H]1CCc2c1[nH]c1ccc(OCc3ccc(C4CCCC4)c(C(F)(F)F)c3)cc21 [ETRASIMOD]
Tmax [1]: 8 h | EC50 [2]: 0.32 nM | Activity (Canis familiaris): Non-toxic | IC50 [3]: > 30000 nM | Emax [4]: 73% | EC50 [5]: 0.44 nM | Activity (Salmonella typhimurium [6]): Non-toxic | Emax [7]: 95% | Emax [8]: 63% | Cmax [9]: 218 ng/mL | AUC(0-inf) [10]: 10300 ng·h/mL | Cmax [11]: 780 ng/mL | Cmax [12]: 3710 ng/mL | Emax [13]: 87% | bioavailability [14]: 43.8% | Activity (Mus musculus [15]): Active | Activity (Rattus norvegicus [16]): 0.2803 inches | EC50 [17]: 29.9 nM | bioavailability [18]: 54% | bioavailability [19]: 73.2% | Activity (Rattus norvegicus [20]): Toxic | EC50 [21]: 0.34 nM | half-life [22]: > 1 h | Activity (Salmonella typhimurium [23]): Non-toxic | Emax [24]: 102% | half-life [25]: 28.8 h | Activity (Rattus norvegicus [26]): Active | CL (Mus musculus [27]): 2% | Tmax [28]: 7.33 h | Activity (Rattus norvegicus [29]): Non-toxic | bioavailability [30]: 54% | Activity (Rattus norvegicus [31]): 0.269 inches | IC50 (Cytochrome P450 2D6): > 50000 nM | bioavailability [32]: 100% | AUC(0-inf) [33]: 164000 ng·h/mL | Activity (Mus musculus [34]): Active | Activity (Rattus norvegicus [35]): 182.3 g | Emax [36]: 95% | EC50 [37]: > 10000 nM | half-life [38]: 9.64 h
